Measurements from different studies.
Each line is one published result; the experiments were not run side by side.
Target: Receptor tyrosine-protein kinase erbB-2 (ERBB2, Homo sapiens, UniProt P04626)

With `CN(CCCC(F)(F)F)c1nccc(-c2cnn3ncccc23)n1` the remaining binding was 99% (binding; 1 µM).
`COc1cnc(Nc2cccc(S(N)(=O)=O)c2)nc1N1CCN(c2ccccc2)CC1` gave a remaining binding of 100% (binding, competition with immobilised ligand; 1 µM).
`Nc1cnc(N2CCc3cc(S(=O)(=O)Nc4c(F)cc(Cl)cc4F)cc(N4CCCC4=O)c32)nc1` has a remaining binding of 100% (cell-free assay, competition with immobilised ligand; 1 µM).
`O=C(Nc1c[nH]nc1C(=O)NC1CCNCC1)c1cc(F)cc(F)c1` gave a remaining binding of 69% (binding, competition with immobilised ligand; 1 µM).
`FC(F)(F)Oc1cccc(-c2cnc3ccc(-c4ccncc4)nn23)c1` has a remaining binding of 57% (cell-free assay, competition with immobilised ligand; 5 µM).
`CNCc1ccccc1-c1csc([C@H](C)Nc2nc(C)nc3cc(OC)c(OC)cc23)c1` gave a remaining binding of 100% (cell-free assay, competition with immobilised ligand; 1 µM).
`C[C@H]1CCN(c2nccc(-c3cnn4ncccc34)n2)C1` has a remaining binding of 94% (binding; 1 µM).
`C[C@@H](c1cccc(C#N)c1)n1cc(Cl)cc(C(N)=O)c1=N` gave a remaining binding of 96% (cell-free assay, competition with immobilised ligand; 1 µM).
The remaining binding of `O=C(c1ccc(Nc2ncc(Cl)c(-c3ccc(Cl)s3)n2)cc1)N1CCC(N2CCCC2)CC1` is reported as 82% (binding, competition with immobilised ligand; 1 µM).
`COc1cc(-c2cn(C3CCc4ccccc4N(CC(F)(F)F)C3=O)nn2)ccc1-n1ccc(C)n1` (centres unmarked) gave a remaining binding of 100% (cell-free assay, competition with immobilised ligand; 1 µM).
For `O=C(NCCCN1CCOCC1)c1ccc(Nc2ncc(Cl)c(-c3ccc(Cl)s3)n2)cc1`, the remaining binding was 80% (binding, competition with immobilised ligand; 1 µM).
With `CN(C)c1nccc(-c2cnc3ncccn23)n1` the remaining binding was 0% (binding; 1 µM).
`O=C(c1ccc(Nc2nccc(-c3cc4ccccc4s3)n2)cc1)N1CCC(N2CCCC2)CC1` has a remaining binding of 90% (binding, competition with immobilised ligand; 1 µM).
`N[C@H]1CCN(c2nccc(-c3cnn4ncccc34)n2)C1` gave a remaining binding of 84% (binding; 1 µM).
`COc1ncc2cc3ccccc3nc2c1C#N` gave a remaining binding of 70% (cell-free assay, competition with immobilised ligand; 5 µM).
`N#Cc1ccccc1CSc1nnc2c(n1)[nH]c1ccccc12` gave a remaining binding of 94% (binding, competition with immobilised ligand; 10 µM).
`CS(=O)(=O)NCC[C@H](NC(=O)c1cncc2c1cnn2-c1ccc(F)cc1)c1ccnc(S(C)(=O)=O)c1` has a remaining binding of 100% (cell-free assay, competition with immobilised ligand; 1 µM).
`CN(C)c1nccc(-c2cnn3ncccc23)n1` has a remaining binding of 100% (binding; 1 µM).
`C[C@@H]1CN(c2ccc3ncc(-c4ccc5[nH]nc(C6CC6)c5c4)n3n2)C[C@H](C)O1` gave a remaining binding of 68% (binding, competition with immobilised ligand; 0.5 µM).
With `N#CC1(c2ccccn2)CCN(Cc2cc(C(=O)N3CCCC3)c(=O)n3ccccc23)CC1` the remaining binding was 95% (cell-free assay, competition with immobilised ligand; 1 µM).
`Cc1cnn2ncc(-c3ccnc(N(C)C)n3)c2c1` gave a remaining binding of 94% (binding; 1 µM).
`CS(=O)(=O)N1CCCC(NC(=O)[C@H](CCC2CCCCC2)NC(=O)c2ccc(CNC(=O)c3cnc4ccccn34)cc2)C1` (some centres unmarked) has a remaining binding of 100% (cell-free assay, competition with immobilised ligand; 0.1 µM).
`C=CC(=O)N1CCC(C(=O)NCC(=O)N2CCN(c3nc(-c4cnc(N)nc4C(F)F)nc(N4CCOCC4)n3)CC2)CC1` gave a remaining binding of 70% (binding, competition with immobilised ligand; 1 µM).
